High-throughput results: PubChem BioAssay, several laboratories
WT yeast gro inh = growth inhibition of WT yeast, mitochondrial fusion screen; mitochondrial fusion phenotypic screen, WT strain; inhibition, % at 10 µM; 2.1% of 190,000 active; AID 1362; in the data active = inhibition above about 58%; tested in S. cerevisiae
Diaphorase inh = diaphorase inhibition or chemical oxidation counter-screen. diaphorase resazurin-to-resorufin fluorescence, NADH, 16 min; bacterial (C. kluyveri) enzyme, not human. inhibition, % at 20 µM. 0.69% of 190,000 active;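 active = primary screen inhibition at 20 µM above a set limit, cut at about 50% in these data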;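 also: plate controls were DMSO with full reaction for no effect and wells lacking NADH for full effect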
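Benchmarks: positive control wells lacking NADH, neutral wells with DMSO only. System: bacterial diaphorase enzyme (C. kluyveri). Input: 0.14 U/mL diaphorase, enzyme working solution. Detection: resorufin fluorescence, excitation 544 nm, emission 590 nm. Times: 16-min room-temperature incubation before reading.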
Lmaj promast = Leishmania major promastigote growth inhibition; Leishmania major promastigotes, resazurin fluorescence viability; inhibition, % at 10 µM; 9% of 200,000 active;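 also: promastigotes grown with compound for 44 hours at 28 °C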
G6PDH CS = counter-screen for G6PDH assay hits: L. mesenteroides G6PDH inhibition; Purified L. mesenteroides G6PDH, diaphorase/resazurin coupled fluorescence, 45 min; inhibition, % at 5 µM; 0.12% of 200,000 active; AID 1020
Diaph act CS = counter-screen for diaphorase-based assays: diaphorase activators and chemical reducers. activation factor at 20 µM. Diaphorase/resazurin coupled assay, resorufin fluorescence, 16 min; hits give high values; 1 = vehicle wells, 0 = NADH-free wells. AID 1229. 0.005% of 190,000 active;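 active = diaphorase activity raised at least twofold by the compound at 20 µM; inactive = activation factor below 2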
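System – purified diaphorase enzyme from Clostridium kluyveri · Input – enzyme 0.07 U/mL final · Also added – final NADH 0.114 mM, resazurin 0.1 mM · Measured by – fluorescence of resorufin, 544 nm excitation, 590 nm emission · Timing – 16 min enzyme reaction, ambient temperature · Measure – resorufin increase flagging diaphorase activators or reducers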
Starred values were filed as active, the others as inactive; . = no result given. Most compounds without a hit are left out; they make up all but 11% or so of the library. Rule as the data show it, unless noted: active = inhibition above about 50%; inactive = the rest.

SMILES | WT yeast gro inh | Diaphorase inh | Lmaj promast | G6PDH CS | Diaph act CS
CSCC[C@H](NC(=O)CCNC(C)=O)c1nc2ccccc2[nH]1 | . | 9 | -2 | 5 | 0.9
CN(C)CCC(=O)c1cccc(Br)c1 | 1 | 1 | 52* | 4 | 1
C=CCNc1ncnc2c1[nH]c1ccc(C)cc12 | -5 | 2 | 83* | -20 | 1
CCc1nccn1S(=O)(=O)c1ccc(OC)c(C)c1C | -4 | -6 | 2 | 5 | 1.1
Cc1cccc(NC(=O)/C(C#N)=C\c2cc(C)n(-c3ccc(C(=O)O)cc3)c2C)c1 | 4 | 10 | -8 | 8 | 0.9
COc1ccc(-c2nnc3n(CCc4ccccc4)c(=O)c4ccccc4n23)c(OC)c1 | 98* | 23 | 32 | -12 | 0.8
Cc1ccc(C)c(NC(=O)C2C(c3ccccc3)C2(Cl)Cl)c1 (centres undefined) | 10 | 17 | 42 | 2 | 0.8
COc1ccc(F)cc1S(=O)(=O)N1CC(C)CC(C)C1 (centres undefined) | -9 | 17 | -3 | -1 | 0.8
CCCCOc1ccc(C(=O)CCN2CCCCC2)cc1 | 7 | 14 | 92* | 10 | 0.9
COCCCNc1oc(-c2cccs2)nc1S(=O)(=O)c1ccc(C)cc1 | 7 | 2 | 5 | 3 | 1
CN(C)c1nc(OCCOC(=O)COc2ccc(Cl)cc2Cl)nc(N(C)C)n1 | 1 | 12 | 4 | 14 | 0.9
CCN(CC(=O)NCc1ccc(F)cc1)CC(=O)Nc1ccc(S(=O)(=O)N2CCCC2)cc1 | -8 | 5 | 98* | 3 | 0.9
CCn1cc(C(=O)O)c(=O)c2cc(OC)ccc21 | -12 | 10 | -8 | 8 | 0.9
O=C(c1ccc(Cn2c(=S)[nH]c3ccccc3c2=O)cc1)N1CCN(c2ccccn2)CC1 | 9 | 26 | 100* | -3 | 0.7
CC(C)OP(=O)(OC(C)C)C(NC(=O)c1cccc([N+](=O)[O-])c1)C(N)=O (centres undefined) | -13 | 4 | -4 | 0 | 1
O=C(N=Nc1c(O)[nH]c2ccccc12)c1ccccc1NS(=O)(=O)c1cccs1 | -5 | 12 | 68* | 9 | 0.9
CS(=O)(=O)N(CC(=O)N1CCCCCC1)c1ccc(Br)cc1 | -3 | 8 | 2 | -3 | 0.9
CC1(C)CC(=O)C2=C(C1)Nc1cc3c(cc1C2c1ccc(F)cc1)OCO3 (centres undefined) | 17 | 30 | 100* | 8 | 0.7
CC1CC(C)CN(CCCCOc2ccc([N+](=O)[O-])cc2)C1 (centres undefined) | 18 | 6 | 95* | 4 | 0.9
Cc1ccc(S(=O)(=O)N2CCC(CN3C(=O)c4cccc5cccc(c45)C3=O)CC2)cc1 | 21 | 17 | 95* | 5 | 0.8
CC1CCCC(NCC(O)COC(c2ccc(F)cc2)c2ccc(F)cc2)C1C (centres undefined) | 57 | 10 | 100* | 9 | 0.9
O=C(CCN1CCOCC1)NNC(=S)NC(=O)c1ccc(Br)cc1 | 24 | 66* | -5 | -10 | 0.3
COc1cc(C2CC(=O)Nc3c2c(=O)nc2c(C)cccn32)cc(OC)c1OC (centres undefined) | 0 | 0 | -9 | 11 | 1
O=C(CCS(=O)(=O)c1ccccc1)Nc1nc(-c2cccs2)cs1 | 24 | 4 | 50* | 50* | 1
O=C(NC1CCCCC1)C(c1cc2c(cc1[N+](=O)[O-])OCO2)N1CCCCC1 (centres undefined) | 7 | 29 | 49 | 1 | 0.7
SMILES | WT yeast gro inh | Diaphorase inh | Lmaj promast | G6PDH CS | Diaph act CS
COc1ccc(C2CC(c3cccs3)=Nc3ccccc3S2)cc1 (centres undefined) | 32 | 14 | 64* | 4 | 0.9
COc1cccc(CN(Cc2ccco2)S(=O)(=O)c2ccc(S(=O)(=O)NCc3ccccc3)cc2)c1OC | 8 | 24 | 97* | 4 | 0.8
Cc1c(NC(=O)/C(C#N)=C/c2cccs2)c(=O)n(-c2ccccc2)n1C | 9 | 11 | 67* | 1 | 0.9
CC(=O)c1ccc(C(=O)N2CCC(CO)(Cc3cccc(C(F)(F)F)c3)CC2)cc1 | 9 | 8 | 7 | 13 | 0.9
O=C1c2cccc([N+](=O)[O-])c2C(=O)N1CCO | -8 | 19 | 4 | 3 | 0.8
Cc1ccn2c(Nc3ccccc3)c(-c3ccccn3)nc2c1 | 73* | -4 | 101* | 17 | 1
Cc1[nH]c(=O)c(C(=O)/C=C/c2ccccc2F)c2c1CCCC2 | -16 | 16 | 100* | 0 | 0.8
CC1=NN(c2ccc(C)cc2)C(=O)/C1=C\C=C\c1ccccc1 | 13 | 8 | 100* | -4 | 0.9
CC(/C=N\Nc1nnc2c(n1)[nH]c1c(C)cccc12)=C\c1ccco1 | -19 | 12 | 6 | 1 | 0.9
Cc1ccc(Cl)cc1NC(=O)COC(=O)c1ccc(N2CCCC2)c([N+](=O)[O-])c1 | -6 | 8 | -1 | -20 | 0.9
CCOc1ccc(-c2nc(CN(Cc3ccccc3)C[C@@H]3CCC(=O)N3)c(C)o2)cc1 | 43 | 32 | 16 | 22 | 0.7
CCOc1ccccc1C(=O)Nc1ccccc1O | 51 | 13 | 71* | -6 | 0.9
CCOC(=O)C(=NC(C)CC)NNc1ccc(Br)cc1 (centres undefined) | 70* | 6 | -11 | 6 | 0.9
COc1ccc(C(=O)NC(=S)NCC2CCCO2)cc1 (centres undefined) | -3 | 15 | 2 | 7 | 0.8
Cc1ccc2nc(-c3ccncc3)cc(-c3ccccc3)c2c1 | 14 | 15 | 20 | 1 | 0.9
CC(SCC(=O)Nc1ccc(S(=O)(=O)N2CCCCC2)cc1)C(=O)O (centres undefined) | 9 | 12 | -5 | 4 | 0.9
Cc1ccc(C(=O)OCC(=O)Nc2cc(F)ccc2F)cc1NC(=O)c1ccco1 | 24 | 0 | 88* | 3 | 1
COCCSc1ccccc1C(=O)N1CCc2ccccc2C1 | -3 | -5 | -5 | 6 | 1.1
O=C(N/N=C1\CCCc2ccccc21)c1cccc(Br)c1 | -3 | 13 | 7 | 7 | 0.9
CCOc1ccc(C2OC34CCCCC3C(C#N)(C#N)C2(C#N)C(=N)O4)cc1OC (centres undefined) | -6 | 9 | 14 | 22 | 0.9
O=C(CCc1nc(-c2ccccc2)no1)NCCc1ccccc1 | 62* | 7 | -5 | 5 | 0.9
O=C(Cn1nnc(-c2ccccc2Cl)n1)N1CCN(S(=O)(=O)c2ccc(Cl)cc2)CC1 | 22 | 18 | 99* | 4 | 0.8
CCCCNC(=S)N(C)/N=C/c1ccc2c(c1)OCO2 | 78* | 12 | -5 | -18 | 0.9
CCOC(=O)c1sc2ccccc2c1NC(=O)c1coc2ccccc2c1=O | 27 | 19 | 58* | -26 | 0.8
Fc1ccc(/C=N/NC(=S)Nc2ccc(Cl)cc2)cc1F | 24 | 4 | -8 | 4 | 1
CCC(C#CCN1CCOCC1)(CC)OCCC#N | 4 | 12 | -1 | 6 | 0.9
Fc1ccc(-c2csc(-c3ccncc3)n2)cc1 | 21 | 18 | 9 | -2 | 0.8
O=c1c2ccccc2[nH]c(=S)n1Cc1ccc2c(c1)OCO2 | -13 | -25 | 3 | 7 | 1.3
